# Legend:
# [1] = molecular target: Thrombin and coagulation factor VII (Homo sapiens) (UniProt P00734+P08709); experiment: Selectivity for F7a/TF over F2a; type: protein assay
# Procedure, shortened: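 FVIIa (7 nM) with soluble tissue factor (11 nM) was run in 1.5 mM EDTA. Thrombin (12.7 nM) was run in 1 mM EDTA with Tosyl-Gly-Pro-Lys-pNA at Km. Hydrolysis was followed at 405 nm, and apparent Ki came from a Morrison equation fit.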
# [2] = molecular target: T1, Coagulation factor VII (Homo sapiens, UniProt P08709); experiment: Binding affinity to F7a/TF complex; type: protein-complex assay
# T1 sequence (P08709 whole entry): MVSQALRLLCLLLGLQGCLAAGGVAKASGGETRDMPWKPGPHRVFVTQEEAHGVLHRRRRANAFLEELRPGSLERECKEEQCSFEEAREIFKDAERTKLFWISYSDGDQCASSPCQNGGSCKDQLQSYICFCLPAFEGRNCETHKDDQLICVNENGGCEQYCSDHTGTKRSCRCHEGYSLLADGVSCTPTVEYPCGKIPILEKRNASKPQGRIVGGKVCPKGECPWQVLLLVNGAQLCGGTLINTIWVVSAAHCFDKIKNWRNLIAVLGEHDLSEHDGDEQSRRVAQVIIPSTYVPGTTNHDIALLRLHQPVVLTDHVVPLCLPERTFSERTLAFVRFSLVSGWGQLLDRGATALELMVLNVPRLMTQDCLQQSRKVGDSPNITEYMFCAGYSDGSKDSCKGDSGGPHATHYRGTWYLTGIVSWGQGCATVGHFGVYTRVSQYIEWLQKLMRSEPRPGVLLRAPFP
# [3] = molecular target: Coagulation factor VII and X (Homo sapiens) (UniProt P00742+P08709); experiment: Selectivity for F7a/TF over F10a; type: protein assay
# Procedure, shortened: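 Reactions were started with pNA substrate at Km and read as A405 over time. Ki was fitted with the Morrison tight-binding equation.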
# [4] = molecular target: Coagulation factor VII/tissue factor (Homo sapiens) (UniProt P08709+P13726); experiment: Selectivity for F7a/TF over trypsin; type: protein-complex assay
# Procedure, shortened: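 Trypsin (10 nM) was tested without CaCl2, using Tosyl-Gly-Pro-Lys-pNA at Km. Readout was kinetic A405, and Ki was fitted with the Morrison tight-binding equation.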
# [5] = Binding affinity to trypsin; design: species or system Homo sapiens
# [6] = molecular target: Prothrombin (Homo sapiens, UniProt P00734); experiment: Binding affinity to F2a
# [7] = molecular target: Coagulation factor X (Homo sapiens, UniProt P00742); experiment: Binding affinity to F10a
# Sequence of Coagulation factor X (P00742 41-179 limits assumed): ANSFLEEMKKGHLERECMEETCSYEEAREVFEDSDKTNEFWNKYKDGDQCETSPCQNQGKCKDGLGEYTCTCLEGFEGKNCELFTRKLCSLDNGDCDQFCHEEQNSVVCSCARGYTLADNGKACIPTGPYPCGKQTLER
# Sequence of Coagulation factor X (P00742 235-488 limits assumed): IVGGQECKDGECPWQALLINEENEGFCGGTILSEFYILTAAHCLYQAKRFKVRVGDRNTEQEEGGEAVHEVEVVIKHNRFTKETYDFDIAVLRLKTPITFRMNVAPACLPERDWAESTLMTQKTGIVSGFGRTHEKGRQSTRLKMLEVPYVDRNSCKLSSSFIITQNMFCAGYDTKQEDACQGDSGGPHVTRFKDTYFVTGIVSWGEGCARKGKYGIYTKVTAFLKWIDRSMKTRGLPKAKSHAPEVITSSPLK
Structure (SMILES),Ratio Ki [1],Ki [2] [nM],Ratio Ki [3],Ratio Ki [4],Ki [5] [nM],Ki [6] [nM],Ki [7] [nM]
O=C(NCc1cccc(-c2cccc(-c3cc4c[nH]ccc-4n3)c2O)c1)C(O)c1ccccc1 (configuration not stated),68,850,80,57,,,
O=C(NCc1cccc(-c2cccc(-c3cc4c[nH]ccc-4n3)c2O)c1)Nc1ccccc1,2110,61.5,1010,2030,,,
O=C(NCc1cccc(-c2cccc(-c3cc4c[nH]ccc-4n3)c2O)c1)Nc1ccccc1Cl,2630,,2630,2630,,,
O=C(NCc1cccc(-c2cccc(-c3cc4c[nH]ccc-4n3)c2O)c1)Nc1cccs1,938,,600,538,,,
COc1ccccc1NC(=O)NCc1cccc(-c2cccc(-c3cc4c[nH]ccc-4n3)c2O)c1,3190,47,1720,3190,,,
O=C(NCc1cccc(-c2cccc(-c3cc4c[nH]ccc-4n3)c2O)c1)Nc1ccc(F)cc1F,1200,100,1700,1500,,,
O=C(NCc1cccc(-c2cccc(-c3cc4c[nH]ccc-4n3)c2O)c1)Nc1ccsc1,769,,623,1150,,,
O=C(NCCc1ccccc1)NCc1cccc(-c2cccc(-c3cc4c[nH]ccc-4n3)c2O)c1,174,270,417,96,,,
CC(=O)c1cccc(NC(=O)NCc2cccc(-c3cccc(-c4cc5c[nH]ccc-5n4)c3O)c2)c1,2000,60,2170,2170,,,
COc1ccc(NC(=O)NCc2cccc(-c3cccc(-c4cc5c[nH]ccc-5n4)c3O)c2)cc1,1020,88,705,1590,,,
O=C(NCCc1cccs1)NCc1cccc(-c2cccc(-c3cc4c[nH]ccc-4n3)c2O)c1,169,,429,120,,,
O=C(NCc1cccc(-c2cccc(-c3cc4c[nH]ccc-4n3)c2O)c1)Nc1ccccc1F,2460,57,1930,2630,,,
CN1CCN(C(=O)NCc2cccc(-c3cccc(-c4cc5c[nH]ccc-5n4)c3O)c2)CC1,1,130000,1,1,,,
N=C(N)c1ccc2[nH]c(-c3cccc(-c4cc(CNC(N)=O)ccc4O)c3O)nc2c1,,,,,3600,,
O=C(NCc1cccc(-c2cccc(-c3cc4c[nH]ccc-4n3)c2O)c1)C(CO)c1cccnc1 (configuration not stated),107,610,149,34,,,
O=C(NCc1cccc(-c2cccc(-c3cc4c[nH]ccc-4n3)c2O)c1)Nc1ccc(F)c(F)c1,455,330,455,455,,,
O=C(NCc1cccc(-c2cccc(-c3cc4c[nH]ccc-4n3)c2O)c1)C(CO)c1ccccc1 (configuration not stated),470,220,136,57,,,

Structure (SMILES),Ratio Ki [1],Ki [2] [nM],Ratio Ki [3],Ratio Ki [4],Ki [5] [nM],Ki [6] [nM],Ki [7] [nM]
O=C(NCc1cccc(-c2cccc(-c3cc4c[nH]ccc-4n3)c2O)c1)Nc1cccc(F)c1,1150,130,923,1150,,,
O=C(Cc1ccccc1)NCc1cccc(-c2cccc(-c3cc4c[nH]ccc-4n3)c2O)c1,24,,46,26,,,
COc1ccc(NC(=O)NCc2cccc(-c3cccc(-c4cc5c[nH]ccc-5n4)c3O)c2)c(OC)c1,3180,28,2640,5000,,,
O=C(NCc1cccc(-c2cccc(-c3cc4c[nH]ccc-4n3)c2O)c1)Nc1ccc(F)cc1,1360,110,382,1360,,,
O=C(NCc1cccc(-c2cccc(-c3cc4c[nH]ccc-4n3)c2O)c1)N(O)Cc1ccccc1,750,72,653,375,,,
CC(=O)c1ccc(NC(=O)NCc2cccc(-c3cccc(-c4cc5c[nH]ccc-5n4)c3O)c2)cc1,305,,789,495,,,
O=C(NCc1cccc(-c2cccc(-c3cc4c[nH]ccc-4n3)c2O)c1)N1CCCC1,5,17000,3,9,,,
O=C(NCc1cccc(-c2cccc(-c3cc4c[nH]ccc-4n3)c2O)c1)Nc1c(F)cccc1F,3940,33,2700,2180,,,
O=C(NCc1cccc(-c2cccc(-c3cc4c[nH]ccc-4n3)c2O)c1)Nc1cccnc1,968,155,635,935,,,
O=C(NCc1cccc(-c2cccc(-c3cc4c[nH]ccc-4n3)c2O)c1)Nc1ccc(C(=O)O)cc1,2240,58,966,1100,,,
COc1cccc(NC(=O)NCc2cccc(-c3cccc(-c4cc5c[nH]ccc-5n4)c3O)c2)c1,1500,100,1600,1500,,,
O=C(Cc1c(F)cccc1F)NCc1cccc(-c2cccc(-c3cc4c[nH]ccc-4n3)c2O)c1,16,9500,10,16,,,
NC(=O)NCc1cccc(-c2cccc(-c3cc4c[nH]ccc-4n3)c2O)c1,,,,,46500,71500,125000
CCCCCNC(=O)NCc1cccc(-c2cccc(-c3cc4c[nH]ccc-4n3)c2O)c1,343,335,388,181,,,
O=C(NCc1cccc(-c2cccc(-c3cc4c[nH]ccc-4n3)c2O)c1)Nc1cc(F)cc(F)c1,181,830,181,181,,,
O=C(NCc1cccc(-c2cccc(-c3cc4c[nH]ccc-4n3)c2O)c1)Nc1ccccn1,56,2700,67,56,,,
